PME-1 inh: PME-1 inhibitors via competitive probe labeling, primary screen, biochemical, fluorescence polarization, FP-Rh probe, HTS; inhibition, % at 5.9 µM; Protein phosphatase methylesterase 1 (Homo sapiens), Q9Y570; recombinant PME-1; AID 2130, 2009; hit rate 0.53% among 320,000;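 active = inhibition above the campaign mean of all compounds plus 3 SD, cut at about 26% in these data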;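 note: competitive labeling of PME-1 active site by serine hydrolase directed probe; 0% = PME-1 with DMSO and 100% = wells lacking PME-1 enzyme; inhibitors block probe labeling so polarization falls and inhibition rises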
RBBP9 inh: human RBBP9 inhibitors, primary screen, biochemical, fluorescence polarization, FP-Rh probe, HTS. hit rate 0.2% among 220,000. inhibition, % at 7.94 µM. recombinant RBBP9;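 active = inhibition above the campaign mean of all tested compounds plus 3 SD, cut at about 14% in these data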;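 note: plate controls were DMSO wells with RBBP9 for no effect and wells lacking RBBP9 protein for full effect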
Target sequence (O75884 whole entry, looked up): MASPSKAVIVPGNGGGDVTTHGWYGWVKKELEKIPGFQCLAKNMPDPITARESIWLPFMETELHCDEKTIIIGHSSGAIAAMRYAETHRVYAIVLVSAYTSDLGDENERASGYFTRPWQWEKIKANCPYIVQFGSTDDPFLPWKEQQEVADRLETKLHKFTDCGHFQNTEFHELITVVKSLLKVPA
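Assay system: recombinant human RBBP9; Reagent: Serine-hydrolase probe FP-Rh, 375 nM pre-mixing; Doses: 7.94 µM single dose, 0.794% DMSO; Incubation: 30 min then 45 min, 25 °C; Detection: fluorescence polarization (mP), excitation 525 nm, emission 598 nm; Evaluation: percent inhibition from mP, scaled between DMSO and no-protein wells.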
LYPLA2 inh: LYPLA2 inhibitors, primary screen, counter-screen for PME1 inhibitor project, biochemical, fluorescence polarization, FP-Rh probe ABPP; inhibition, % at 5.9 µM; hit rate 0.38% among 320,000; recombinant LYPLA2; Acyl-protein thioesterase 2 (Homo sapiens), O95372;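 active = inhibition above the screen-wide mean plus 3 SD, limit set per campaign, cut at about 26% in these data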;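 note: 0% = LYPLA2 with DMSO and 100% = wells lacking LYPLA2 enzyme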
Target sequence (O95372 whole entry, looked up): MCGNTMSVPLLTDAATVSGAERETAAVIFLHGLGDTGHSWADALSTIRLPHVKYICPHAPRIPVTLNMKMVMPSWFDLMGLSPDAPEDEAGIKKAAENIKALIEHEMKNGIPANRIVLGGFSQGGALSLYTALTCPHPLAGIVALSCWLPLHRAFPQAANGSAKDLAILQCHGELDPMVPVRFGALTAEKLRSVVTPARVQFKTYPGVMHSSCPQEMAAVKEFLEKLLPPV
LYPLA1 inh: LYPLA1 inhibitors, primary screen, counter-screen for PME1 inhibitor project, biochemical, fluorescence polarization, FP-Rh probe ABPP; hit rate 0.16% among 320,000; Acyl-protein thioesterase 1 (Homo sapiens), O75608; inhibition, % at 5.9 µM; recombinant LYPLA1;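 active = inhibition above the mean of all tested compounds plus 3 SD, set per campaign, cut at about 14% in these data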;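 note: inhibitors block serine hydrolase probe labeling of LYPLA1 so polarization falls; 0% = enzyme with DMSO and 100% = wells lacking LYPLA1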
Target sequence (O75608 whole entry, looked up): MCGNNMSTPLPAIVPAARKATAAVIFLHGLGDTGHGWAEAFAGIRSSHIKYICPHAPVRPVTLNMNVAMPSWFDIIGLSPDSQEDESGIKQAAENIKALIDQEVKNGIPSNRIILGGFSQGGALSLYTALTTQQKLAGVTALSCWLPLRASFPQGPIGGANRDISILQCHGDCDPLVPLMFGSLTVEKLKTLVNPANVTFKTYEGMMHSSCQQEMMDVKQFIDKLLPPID
Fam108B inh: mouse Fam108B serine hydrolase inhibitors, primary screen, counter-screen for RBBP9 inhibitor project, biochemical, fluorescence polarization; hit rate 0.33% among 300,000; inhibition, % at 9.51 µM; AID 1947, 2009; recombinant Fam108B, FP-Rh probe fluorescence polarization;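 active = inhibition above the screen mean inhibition plus 3 SD, computed separately per campaign, cut at about 18% in these data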;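 note: inhibitors lower polarization as less probe binds the enzyme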
Fam108b inh conf: mouse Fam108b serine hydrolase inhibitors, confirmation, counter-screen for RBBP9 inhibitor project, biochemical, fluorescence polarization, triplicate | shares compounds with Fam108B inh | recombinant Fam108b, FP-Rh probe fluorescence polarization | inhibition, % at 9.51 µM | hit rate 44% among 930 | AID 1978, 2009;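 active = inhibition above a limit from the primary screen, the mean over all compounds plus 3 SD, cut at about 19% in these data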;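 note: 0% = median of active Fam108b wells and 100% = catalytically dead S170A mutant; inhibitors free the probe so polarization falls as inhibition rises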
Fam108b inh: inhibition of mouse Fam108b by HTS hits, late-stage follow-up, biochemical, gel-based ABPP, soluble recombinant form. shares compounds with Fam108B inh. fluorophosphonate probe. inhibition, % at 20 µM. hit rate 44% among 260; in the data active = inhibition above about 40%
* = called active by the depositor; nt = not tested or not shown; + = active, no number. Compounds with a hit are over-represented: about 0.99% of the library has one in this group of screens.

SMILES	PME-1 inh	RBBP9 inh	LYPLA2 inh	LYPLA1 inh	Fam108B inh	Fam108b inh conf	others
COCc1cc(C)nc2sc(C(=O)Nc3nccs3)c(N)c12	2	-5	3	2	-2	nt
COc1ccc(-c2nc(-c3cccs3)c(-c3cccs3)[nH]2)cc1O	47*	2	-2	-7	30*	18
COc1ccc(CCNS(=O)(=O)c2ccc(Cl)cc2)cc1OC	4	nt	4	-1	6	nt
O=C(O)c1ccc(NC(=O)c2cccc(C(=O)Nc3ccc(C(=O)O)cc3)n2)cc1	22	nt	19	1	21*	13
CC1=CC(=O)c2c(O)ccc(O)c2C1=O	26	16*	25	-4	71*	43*	Fam108b inh=65*
CC1(C)CC(=O)C2=C(C1)c1c(ccc3ccccc13)NC2c1cc([N+](=O)[O-])cc([N+](=O)[O-])c1O (stereo not drawn)	-5	0	-10	-6	26*	57*	Fam108b inh=50*
Cc1nc(Nc2ccc(Cl)cc2)c(C#N)c(=O)[nH]1	8	nt	6	7	1	nt
CCOC(=O)C1=C(C)N=c2sc(=Cc3ccc(O)c([N+](=O)[O-])c3)c(=O)n2C1c1ccccc1OC (stereo not drawn)	nt	nt	nt	nt	nt	nt	Fam108b inh=30
COc1ccccc1CC(=O)NNS(=O)(=O)c1cccc([N+](=O)[O-])c1	1	nt	0	2	-1	nt
C/C(=N\NC(=O)c1cc2ccccc2cc1O)c1cccs1	-6	nt	7	-4	19*	-6
COc1ccccc1NC(=O)Nc1nn(C)c2cccc(OC)c12	-2	-5	0	-3	2	nt
COc1ccc(-c2c3c(cc4ncn(Cc5ccccc5)c24)COC3=O)cc1	-3	nt	11	4	nt	nt
O=C(N1CCN(c2ccccn2)CC1)N1c2ccccc2Sc2ccccc21	4	-10	11	0	1	nt
O=c1oc(-c2cccs2)nc2c1cnn2-c1ccccc1	2	-7	4	2	20*	23*
COC(=O)c1cc(Cl)c(NC(=O)c2ccc(F)cc2)cc1OC	-3	-4	2	-5	7	nt
O=C1NC(=S)N/C1=C/c1cc2c(cc1[N+](=O)[O-])OCO2	15	nt	-9	-3	47*	12
CCOC(=O)CSc1ncnc2c(C(=O)OCC)c3n(c12)CCC3	-2	4	0	0	-1	nt
COc1ccc(C(=O)N/N=C/c2ccc(OC)c(COc3ccccc3)c2)cc1	-7	nt	-22	0	-1	nt
COc1ccc(OC)c(CC(=O)Nc2cc(S(=O)(=O)N3CCCCC3)ccc2C)c1	17	nt	1	-3	nt	nt
CC1CC(=O)c2c(cc3c(-c4c(O)cc(O)c5c(O)c6c(cc45)OC(C)CC6=O)c(O)cc(O)c3c2O)O1 (stereo not drawn)	0	26*	-1	-11	54*	66*	Fam108b inh=0
COC(=O)CNC(=O)Cn1c(=O)n(Cc2ccc(F)cc2)c(=O)c2sccc21	-2	nt	2	1	-1	nt
Cc1ccc(Cl)cc1N1CCN(C(=O)CNC(=O)c2ccc(Br)o2)CC1	-2	nt	0	-1	nt	nt
CC(C)NC(=O)CSc1nc(N)c(NC(=O)c2ccco2)c(=O)[nH]1	2	-1	1	2	1	nt
O=Nc1c(O)c2ccccc2c2ccccc12	35*	nt	1	0	15	nt
COc1ccc(NS(=O)(=O)c2ccc(N/N=C(\C)c3ccncc3)c([N+](=O)[O-])c2)cc1	28*	-5	10	-2	23*	-3
SMILES	PME-1 inh	RBBP9 inh	LYPLA2 inh	LYPLA1 inh	Fam108B inh	Fam108b inh conf	others
Cc1ccc(C(CC(=O)O)NC(=O)CN2C(=O)c3ccccc3C2=O)cc1 (stereo not drawn)	1	nt	8	-3	-2	nt
Cc1cccc(NC(=O)/C(C#N)=C/c2ccc(F)cc2)n1	16	nt	6	4	38*	3
Cc1cc(C)n2[nH]c(=O)c(N=Nc3ccccc3)c2n1	-8	-1	-11	-4	-5	nt
Cc1nc(Nc2cccc(C(C)O)c2)c2nnn(Cc3ccc(F)cc3)c2n1 (stereo not drawn)	4	-8	2	-1	4	nt
COc1cc(/C=C2\CC/C(=C\c3cc(OC)c(OC)c(OC)c3)C2=O)cc(OC)c1OC	-8	8	-2	-1	-3	nt
COc1ccccc1Oc1c(C)oc2c(CN3CCN(CCO)CC3)c(O)ccc2c1=O	41*	-2	46*	55*	47*	-7
COc1ccc(/C=N/NC(=O)c2ccc(F)cc2)cc1CN1CCc2cc(OC)c(OC)cc2C1C (stereo not drawn)	0	-12	-14	-8	-10	nt
O=C(N/N=C\c1c(O)ccc2ccccc12)c1ccc(O)cc1	19	nt	-26	-15	23*	-1
N#C/C(=C(/O)c1cc2ccccc2o1)c1nc2ccccc2s1	9	-8	-2	0	22*	21*
CCc1ccc(S(=O)(=O)/N=C2\C=CC(=O)c3ccccc32)cc1	12	10	-12	-17	24*	21*
COc1ccc(C(=O)/C=C/Nc2ccc(S(=O)(=O)Nc3cccc(C(C)=O)c3)cc2)cc1	43*	-3	9	-19	34*	20*
CSc1nnc(CCCCCNC(=O)OC(C)(C)C)o1	1	-11	1	4	3	nt
COc1ccc(NC(=O)c2cccc(N3C(=O)c4ccc(C(=O)Nc5ccc(OC)c(O)c5)cc4C3=O)c2)cc1O	20	nt	16	0	21*	26*
O=C1CCCC2=C1C(c1ccco1)Nc1ccc3ccccc3c12 (stereo not drawn)	-1	-1	-4	-1	18*	11
Cc1nn(-c2ccc(Br)cc2)c(=O)c2ccccc12	93*	nt	8	2	88*	-12
O=C(NN=C1CCN(Cc2ccccc2)CC1)c1cc2ccccc2cc1O	29*	5	2	-6	34*	-3
Cc1cc(CSc2ccccc2)ccc1NC(=O)c1ccc(Cl)c([N+](=O)[O-])c1	-2	1	13	5	25*	63*	Fam108b inh=20
CCOc1ccc(N=Nc2c(C)[nH]n(-c3ccccc3)c2=O)cc1	7	nt	-2	0	3	nt
S=C(Nc1cccnc1)Nc1cccc2cnccc12	-1	-4	5	3	2	nt
CC(C)c1ccc(C2C3=C(CC(C)(C)CC3=O)NC3=C2C(=O)c2ccccc23)cc1 (stereo not drawn)	11	2	-3	-9	23*	4
Cc1cc(C)cc(C(=O)NCC(=O)OCC(=O)c2cc(C)n(CC(F)(F)F)c2C)c1	4	-4	-1	-2	-2	nt
